This is an account of results in ChEMBL document CHEMBL1142162, “Synergistic interactions of the antiretroviral protease inhibitors saquinavir and ritonavir with chloroquine and mefloquine against Plasmodium falciparum in vitro” (Antimicrob Agents Chemother, 2007).

Common to all, as to type: functional, organism-based
For assay [1], the system named is Plasmodium falciparum. The assay can be described thus: Antimalarial activity against Plasmodium falciparum Dd2. The method, boiled down:
(§1)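 P. falciparum clones kept in modified candle jars; triplicate wells holding 100 µl culture (2% hematocrit, 1% parasitemia) plus 100 µl drug dilution or control. Growth read by tritiated hypoxanthine incorporation, media and vehicle controls on each plate. Experiments repeated at least twice; EC50 derived from pooled data of all experiments.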

Assay [2] relates to Plasmodium falciparum. In words: Antimalarial activity against Plasmodium falciparum FAC8. The method, boiled down: as §1
Assay [3] concerns Plasmodium falciparum. In words: Antimalarial activity against Plasmodium falciparum D10. In a few lines: as §1

Calls of active or inactive are those of the source. The calls are words filed in the database; no cut-off is given here.

By EC50 is commonly meant the concentration giving half of the maximal effect. Read a high EC50 as lower potency in that assay.

With `CC(C)C[C@H](NC(=O)[C@H]1O[C@@H]1C(=O)O)C(=O)NCCCCN=C(N)N` [E-64], in the assay on Plasmodium falciparum [1], the response was half-maximal at 2.9 µM (EC50). In other words, the single-digit micromolar range. For the compound `O[C@@H](c1cc(C(F)(F)F)nc2c(C(F)(F)F)cccc12)[C@H]1CCCCN1` [MEFLOQUINE], the EC50 with Plasmodium falciparum [1] came to 0.06 µM; in the assay with Plasmodium falciparum [2], 0.023 µM; with Plasmodium falciparum [3], 0.064 µM.

For the compound `CC(C)(C)NC(=O)[C@@H]1C[C@@H]2CCCC[C@@H]2CN1C[C@@H](O)[C@H](Cc1ccccc1)NC(=O)[C@H](CC(N)=O)NC(=O)c1ccc2ccccc2n1` [SAQUINAVIR], the EC50 in the assay on Plasmodium falciparum [1] stood at 0.96 µM; in the assay with Plasmodium falciparum [3], 5.5 µM. `CCN(CC)CCCC(C)Nc1ccnc2cc(Cl)ccc12` (stereo not drawn) [CHLOROQUINE] yielded an EC50 with Plasmodium falciparum [1] of 0.055 µM.

Turning to `CC(C)CC(=O)N[C@H](C(=O)N[C@H](C(=O)N[C@@H](CC(C)C)[C@@H](O)CC(=O)N[C@@H](C)C(=O)N[C@@H](CC(C)C)[C@@H](O)CC(=O)O)C(C)C)C(C)C` [PEPSTATIN], in the assay on Plasmodium falciparum [1], the outcome was inactive. For the same compound, in the assay with Plasmodium falciparum [3], it took 14 µM to reach a half-maximal effect (EC50). For the compound `CC(C)c1nc(CN(C)C(=O)N[C@H](C(=O)N[C@@H](Cc2ccccc2)C[C@H](O)[C@H](Cc2ccccc2)NC(=O)OCc2cncs2)C(C)C)cs1` [RITONAVIR], the EC50 is 0.85 µM in the assay with Plasmodium falciparum [1], 7 µM in the assay on Plasmodium falciparum [2] and 1.1 µM with Plasmodium falciparum [3].

The compound `CC(C)C[C@H](NC(=O)[C@@H](O)[C@H](N)Cc1ccccc1)C(=O)O` [UBENIMEX] had an EC50 in the assay on Plasmodium falciparum [1] of 5.1 µM.
